Screening results as filed in PubChem BioAssay.
The list is not random: actives were taken first. Their share in the collection is about 12%.
Arbovirus inh: blocks arbovirus infection; 200,000 tested, 0.37% active; inhibition, % at 10 µM; AID 1251; arbovirus infection cell-based antiviral screen; in the data active means inhibition above about 30%
Rad51 HR inh: blocks human Rad51 in homologous recombination. Q06609. hRad51 DNA strand exchange, fluorescence dequenching. 200,000 tested, 0.085% active. inhibition, % at 10 µM. AID 1385;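 active means inhibition above 40% at the single screening dose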
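Test system: preformed human Rad51 ssDNA filaments; also added: Donor/quencher-labelled 47-bp dsDNA substrate; doses: 10 µM final, single point; times: 37 °C 15-min filament assembly, 30-min compound preincubation, 15-min exchange; detection: FRET fluorescence dequenching, excitation 485 nm, emission 520 nm; read-out basis: Fluorescence-based percent inhibition, control- and blank-normalised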
Wee1 degr inh: inhibitors of human Wee1 degradation | P30291 | HeLa Luc-Wee1K328M stability, luciferase luminescence; 100% = proteasome inhibitor MG132 effect | reporter increase, % at 5 µM | 220,000 tested, 1.2% active;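 active means activation above the mean of all tested compounds plus 3 SD, set per screening run, cut at about 8.8% in these data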;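 further: cells exposed to compound for 20 h before luminescence read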
Lmaj promast: reduces viability of Leishmania major promastigotes; 200,000 tested, 9% active; AID 1063; inhibition, % at 10 µM; resazurin fluorescence viability;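 further: promastigotes grown with compound for 44 hours at 28 °C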
CHOP inh: inhibitors of CHOP induction in ER stress response; CHO-K1 CHOP-promoter luciferase, tunicamycin-induced, 15-18 h; inhibition, % at 10 µM; 220,000 tested, 3.8% active;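 active means compounds that reduced the stress-induced luciferase reporter signal by more than about 70% of percent inhibition, limit read from the data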
PKD1 kinase inh: PKD1 (human) kinase inhibition | Q15139 | PKD1 kinase fluorescence polarization assay | inhibition, % (no concentration beside the values) | 200,000 tested, 0.056% active
Target sequence (Q15139 whole entry, looked up): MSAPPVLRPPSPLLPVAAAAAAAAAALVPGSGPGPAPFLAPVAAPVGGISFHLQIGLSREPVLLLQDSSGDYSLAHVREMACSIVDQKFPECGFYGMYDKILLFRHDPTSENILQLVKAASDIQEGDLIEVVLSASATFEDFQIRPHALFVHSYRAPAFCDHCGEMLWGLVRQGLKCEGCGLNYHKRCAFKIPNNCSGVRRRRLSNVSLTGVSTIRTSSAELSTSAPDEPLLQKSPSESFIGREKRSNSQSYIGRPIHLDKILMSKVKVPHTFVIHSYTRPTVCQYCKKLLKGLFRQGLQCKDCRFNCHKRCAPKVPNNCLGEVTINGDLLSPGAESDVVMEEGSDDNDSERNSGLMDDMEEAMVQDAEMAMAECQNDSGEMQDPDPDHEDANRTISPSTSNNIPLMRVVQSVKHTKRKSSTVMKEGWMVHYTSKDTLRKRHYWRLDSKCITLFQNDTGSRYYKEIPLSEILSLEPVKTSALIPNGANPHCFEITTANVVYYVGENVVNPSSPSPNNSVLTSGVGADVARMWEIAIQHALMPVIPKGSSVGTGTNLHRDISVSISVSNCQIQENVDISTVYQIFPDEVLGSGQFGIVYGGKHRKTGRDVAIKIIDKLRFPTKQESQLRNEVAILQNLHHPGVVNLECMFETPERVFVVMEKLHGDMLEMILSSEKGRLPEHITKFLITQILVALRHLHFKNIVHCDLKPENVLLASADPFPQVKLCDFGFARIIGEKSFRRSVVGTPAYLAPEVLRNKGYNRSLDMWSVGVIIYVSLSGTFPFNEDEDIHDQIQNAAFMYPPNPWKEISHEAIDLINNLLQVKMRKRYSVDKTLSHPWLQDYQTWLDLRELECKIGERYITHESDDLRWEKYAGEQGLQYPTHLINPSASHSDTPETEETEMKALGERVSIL
A number is an active result; - = inactive; . = no result given. Unless noted, no stated cut-off is given here; in the data, active means inhibition above about 50%; inactive means the rest.

SMILES	Arbovirus inh	Rad51 HR inh	Wee1 degr inh	Lmaj promast	CHOP inh	PKD1 kinase inh
CCC(=O)N1CC2(CC(c3cccc(NC(=O)COc4ccc(Cl)cc4)c3)=NO2)C[C@@H]1C(N)=O (stereo partly specified)	.	-	.	.	-	.
CC(OC(=O)CCc1nc2ccccc2c(=O)[nH]1)C(=O)c1ccc(Br)cc1 (stereo unspecified)	-	.	-	-	-	-
Clc1ccc(CNC2CCCC2)c(Cl)c1	-	-	-	93.8	-	-
COc1ccc(/C(N)=N/OC(=O)COc2ccccc2Cl)cc1	-	.	-	-	-	-
O=C(Nc1ccccc1N1CCOCC1)c1cc(Br)c(Br)s1	-	-	-	-	-	-
C=CCOc1cccc(/C=C2\C(=O)N(Cc3ccc(C)cc3)C(C)=C2C(=O)OC)c1	-	-	-	92.2	-	-
Cc1ccc(SCC(=O)Nc2ccc(N3CCOCC3)cc2)c(C)c1	-	-	-	-	-	-
CCOc1ccc(N(CC(=O)NN=C2CCCC2)S(C)(=O)=O)cc1	-	.	-	-	-	-
Clc1ccc(COc2cccc(CNCc3ccncc3)c2)cc1	-	.	-	94.0	-	-
Cn1c(-c2ccc3c(c2)OCO3)cnc1N	-	-	-	-	-	-
O=C(/C(=C/O)N=Nc1ccc(Cl)cc1)c1ccncc1	-	-	-	100	-	-
C1=C(c2ccccc2)Nc2ncnn2C1c1ccccc1 (stereo unspecified)	.	-	.	.	.	.
Oc1ccccc1Nc1nc(NCC2CCCO2)c2ccccc2n1 (stereo unspecified)	-	.	-	82.1	-	-
CC(CCCC(C)(C)O)NC(=O)c1ccc(OC2CCN(C(=O)C3CC3)CC2)cc1 (stereo unspecified)	-	-	8.9	-	-	-
Cc1ccc(Cl)c(OCCCN(C)Cc2ccccc2)c1	.	-	-	.	-	.
COc1ccc(OC)c(C(C)NC(=O)Nc2cccc(C(C)=O)c2)c1 (stereo unspecified)	-	.	-	-	-	-
CCN1CCN(C2=CC3=CC(=C(C#N)C#N)CCC3CC2)CC1 (stereo unspecified)	-	-	-	87.6	-	-
COC(=O)c1cc(Br)c(=O)n(-c2cccc(F)c2)c1	-	-	-	-	-	-
Cc1ccc(/C=N/Nc2ccc(C(=O)O)cc2)o1	-	-	-	-	-	-
CC(C)(C)c1ccc(OCC(=O)N/N=C/c2cc(Br)ccc2OC(=O)c2ccco2)cc1	-	.	-	94	-	-
CCN(CC)CCN1C(=O)C(O)=C(C(=O)c2cc3cccc(OC)c3o2)C1c1cccs1 (stereo unspecified)	.	-	-	.	-	.
Cc1nnsc1C(=O)NC(C)C12CC3CC(CC(C3)C1)C2 (stereo unspecified)	-	-	-	-	-	-
Cc1ccc(S(=O)(=O)N2CCC(CN3C(=O)c4cccc5cccc(c45)C3=O)CC2)cc1	-	-	-	95	-	-
COc1ccc(CCNC(=S)NC2CCN(Cc3ccccc3)CC2)cc1	-	-	-	74.3	-	-
O=c1[nH]c(=O)n(C(c2ccccc2)c2ccccc2)cc1Br	32	-	-	-	-	-
SMILES	Arbovirus inh	Rad51 HR inh	Wee1 degr inh	Lmaj promast	CHOP inh	PKD1 kinase inh
CCCC(=O)Nc1ccc2oc(-c3ccc(OC)c(Br)c3)nc2c1	-	-	-	-	96	-
Cc1ccccc1N(CC(=O)N/N=C/c1ccccc1Cl)C(=O)c1ccccc1	-	-	-	-	73	-
COc1ccc(CC(=O)O/N=C(\N)Cc2ccc(OC)c(OC)c2)cc1	-	-	-	91.9	-	-
O=C(NC(=S)NNC(=O)c1cc2ccccc2cc1O)c1ccco1	-	.	-	76	-	-
COc1cc(C(=O)NCC(c2cccnc2)N2CCN(c3ccc(F)cc3)CC2)cc(OC)c1OC (stereo unspecified)	-	-	-	78	-	-
O=C(NC(=S)Nc1nc(-c2cccc([N+](=O)[O-])c2)cs1)c1ccccc1Cl	-	-	-	-	96	-
Cc1ccc(N2C(=N)/C(=C3/Nc4ccccc4S3)C(c3ccccc3)C2=O)cc1 (stereo unspecified)	-	-	-	100	-	-
Cn1cccc1/C=C1\SC(=S)N(NC(=O)c2ccc(F)cc2)C1=O	.	-	-	.	-	.
COc1ccc(-n2c(N3CCN(C)CC3)nc3sc4c(c3c2=O)CCCCC4)cc1	-	-	-	99.5	-	-
C=CCC(c1ccccc1)N(C(C)=O)c1ccco1 (stereo unspecified)	-	-	-	-	-	-
CCN(Cc1ccccc1)c1ccc(/C=N/NC(=S)NC(C)C)cc1	-	-	-	-	-	-
Cc1ccccc1NC(=S)NCc1ccccc1	-	-	-	59.4	-	-
O=C(CC(=O)c1ccccc1)Nc1cccnc1Cl	-	-	-	-	-	-
CCCn1nnnc1NC(=O)COc1ccc(CC)cc1	-	-	-	-	-	-
CCC(C)(C(=O)NC1CCCC1)N(C)C(=O)c1ccccn1 (stereo unspecified)	-	-	-	-	-	-
OCC1CCCN(Cc2ccc(-c3ccccc3)cc2)C1 (stereo unspecified)	-	-	-	96	-	-
COc1ccc(-n2c(NCCN(C)C)nc3sc4c(c3c2=O)CCCCC4)cc1	-	-	-	58.3	-	-
CSc1nc(C)nc(N/C=C(\C#N)S(=O)(=O)c2ccccc2Cl)n1	.	-	-	.	-	.
Cc1ccc(C)c(-c2cc(C(=O)Nc3sc(C)c(C)c3C(N)=O)c3ccccc3n2)c1	-	-	-	61	-	-
N#C/C(=C\c1cccc(NC(=O)c2ccccc2Cl)c1)C(=O)NCCc1ccccc1	-	-	-	98.9	-	-
C=C1N(c2ccccc2)C(=O)OC1(C)C	-	-	-	-	-	-
O=C(COc1ccc2c(c1)CCC2)N1CCN(c2ccccc2F)CC1	-	.	10	-	-	-
O=C(COc1ccccc1)N1CCN=C1SCc1cccnc1	-	-	-	65	-	-
O=C(NCc1ccccc1)c1ncn[nH]1	.	-	-	.	-	.
CN(C)/C=C/C(=O)c1cnc(-c2ccccc2)s1	-	-	10	-	-	-
O=C([C@@H]1CC=C[C@@H]2CCN(C3CC3)C(=O)[C@@H]21)N1CCN(c2ccccc2)CC1	.	-	.	.	.	.
CC1=NN(c2cccc(C(=O)O)c2)C(=O)/C1=C\C=C/c1ccccc1	-	-	-	100	93	-
Cc1ccc2c(c1)N(CC(=O)NCCc1c[nH]c3ccccc13)C(=O)CO2	-	-	-	53	-	-
